In ChEMBL document CHEMBL4364301 (Eur J Med Chem, 2019):
pIC50: −log10 of the molar value.

Key:
Format in all cases: functional
DU-145 [1] = assay: Antiproliferative activity against human DU145 cells assessed as reduction in cell growth incubated for 96 hrs by propidium iodide based 2D monolayer assay; details: DU-145, 96 h
Procedure, shortened: (§1)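 After 24 h recovery, compound in medium or medium alone (control wells) was added at 10 half-log concentrations from 0.0032 to 100 µM, in triplicate, with at most 0.3% DMSO. After 96 h, wells were PBS-washed, stained with 7 µg/ml PI and 0.1% Triton X-100, and fluorescence read at 530/620 nm. IC50 came from a 4-parameter fit, geometric mean.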

CWR22R [2] = assay: Antiproliferative activity against human 22Rv1 cells assessed as reduction in cell growth incubated for 96 hrs by propidium iodide based 2D monolayer assay; details: 22Rv1, 96 h; procedure, shortened: as §1
LNCaP [3] = assay: Antiproliferative activity against human LNCAP cells assessed as reduction in cell growth incubated for 96 hrs by propidium iodide based 2D monolayer assay; procedure, shortened: as §1
VCaP [4] = assay: Antiproliferative activity against human VCaP cells assessed as reduction in cell growth incubated for 96 hrs by propidium iodide based 2D monolayer assay
Procedure, shortened: (§2)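 VCaP cells in RPMI 1640 with 10% FCS at 37 °C, 5% CO2, seeded 4,000–20,000 cells/well and left 24 h before dosing. Compounds from DMSO stocks were diluted in half-log steps in medium, 10 concentrations 0.0032–100 μM, triplicate wells, max 0.3% DMSO. After 96 h, cells were washed, stained with 7 μg/ml propidium iodide plus 0.1% Triton X-100 for 1–2 h at room temperature, and fluorescence read at ex 530/em 620 nm.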

VCaP [5] = assay: Antiproliferative activity against human VCaP cells assessed as T/C value at 3.2 x 10^-3 uM incubated for 96 hrs by propidium iodide based 2D monolayer assay; procedure, shortened: as §2
VCaP [6] = assay: Antiproliferative activity against human VCaP cells assessed as T/C value at 1 x 10^-2 uM incubated for 96 hrs by propidium iodide based 2D monolayer assay
Procedure, shortened: as §1, with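 “Cells were kept in RPMI 1640 with 25 mM HEPES, 10% FCS and gentamicin at 37 °C under 5% CO2, and plated at 4,000-20,000 cells/well. After 24” for “After 24”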

VCaP [7] = assay: Antiproliferative activity against human VCaP cells assessed as T/C value at 1 x 10^-1 uM incubated for 96 hrs by propidium iodide based 2D monolayer assay
Procedure, shortened: as §1, with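 “Cells were kept in RPMI 1640 with 25 mM HEPES, 10% FCS and gentamicin at 37 °C under 5% CO2, and plated at 4,000-20,000 cells/well. After 24” for “After 24”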

VCaP [8] = assay: Antiproliferative activity against human VCaP cells assessed as T/C value at 1 uM incubated for 96 hrs by propidium iodide based 2D monolayer assay
Procedure, shortened: as §1, with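 “Cells were kept in RPMI 1640 with 25 mM HEPES, 10% FCS and gentamicin at 37 °C under 5% CO2, and plated at 4,000-20,000 cells/well. After 24” for “After 24”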

VCaP [9] = assay: Antiproliferative activity against human VCaP cells assessed as T/C value at 3.2 uM incubated for 96 hrs by propidium iodide based 2D monolayer assay
Procedure, shortened: as §1, with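 “Cells were kept in RPMI 1640 with 25 mM HEPES, 10% FCS and gentamicin at 37 °C under 5% CO2, and plated at 4,000-20,000 cells/well. After 24” for “After 24”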

VCaP [10] = assay: Antiproliferative activity against human VCaP cells assessed as T/C value at 1 x 10^1 uM incubated for 96 hrs by propidium iodide based 2D monolayer assay
Procedure, shortened: as §1, with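 “Cells were kept in RPMI 1640 with 25 mM HEPES, 10% FCS and gentamicin at 37 °C under 5% CO2, and plated at 4,000-20,000 cells/well. After 24” for “After 24”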

VCaP [11] = assay: Antiproliferative activity against human VCaP cells assessed as T/C value at 3.2 x 10^1 uM incubated for 96 hrs by propidium iodide based 2D monolayer assay; procedure, shortened: as §2
VCaP [12] = assay: Antiproliferative activity against human VCaP cells assessed as T/C value at 1 x 10^2 uM incubated for 96 hrs by propidium iodide based 2D monolayer assay
Procedure, shortened: as §1, with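 “Cells were kept in RPMI 1640 with 25 mM HEPES, 10% FCS and gentamicin at 37 °C under 5% CO2, and plated at 4,000-20,000 cells/well. After 24” for “After 24”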

LNCaP [13] = assay: Antiproliferative activity against human LNCAP cells assessed as T/C value at 3.2 x 10^-3 uM incubated for 96 hrs by propidium iodide based 2D monolayer assay
Procedure, shortened: as §1, with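 “Cells were kept in RPMI 1640 with 25 mM HEPES, 10% FCS and gentamicin at 37 °C under 5% CO2, and plated at 4,000-20,000 cells/well. After 24” for “After 24”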

LNCaP [14] = assay: Antiproliferative activity against human LNCAP cells assessed as T/C value at 1 x 10^-2 uM incubated for 96 hrs by propidium iodide based 2D monolayer assay
Procedure, shortened: as §1, with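 “Cells were kept in RPMI 1640 with 25 mM HEPES, 10% FCS and gentamicin at 37 °C under 5% CO2, and plated at 4,000-20,000 cells/well. After 24” for “After 24”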

LNCaP [15] = assay: Antiproliferative activity against human LNCAP cells assessed as T/C value at 3.2 x 10^-2 uM incubated for 96 hrs by propidium iodide based 2D monolayer assay
Procedure, shortened: as §1, with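 “Cells were kept in RPMI 1640 with 25 mM HEPES, 10% FCS and gentamicin at 37 °C under 5% CO2, and plated at 4,000-20,000 cells/well. After 24” for “After 24”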

LNCaP [16] = assay: Antiproliferative activity against human LNCAP cells assessed as T/C value at 1 x 10^-1 uM incubated for 96 hrs by propidium iodide based 2D monolayer assay
Procedure, shortened: as §1, with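 “Cells were kept in RPMI 1640 with 25 mM HEPES, 10% FCS and gentamicin at 37 °C under 5% CO2, and plated at 4,000-20,000 cells/well. After 24” for “After 24”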

LNCaP [17] = assay: Antiproliferative activity against human LNCAP cells assessed as T/C value at 1 uM incubated for 96 hrs by propidium iodide based 2D monolayer assay
Procedure, shortened: as §1, with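 “Cells were kept in RPMI 1640 with 25 mM HEPES, 10% FCS and gentamicin at 37 °C under 5% CO2, and plated at 4,000-20,000 cells/well. After 24” for “After 24”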

LNCaP [18] = assay: Antiproliferative activity against human LNCAP cells assessed as T/C value at 3.2 uM incubated for 96 hrs by propidium iodide based 2D monolayer assay
Procedure, shortened: as §1, with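 “Cells were kept in RPMI 1640 with 25 mM HEPES, 10% FCS and gentamicin at 37 °C under 5% CO2, and plated at 4,000-20,000 cells/well. After 24” for “After 24”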

LNCaP [19] = assay: Antiproliferative activity against human LNCAP cells assessed as T/C value at 3.2 x 10^1 uM incubated for 96 hrs by propidium iodide based 2D monolayer assay
Procedure, shortened: as §1, with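 “Cells were kept in RPMI 1640 with 25 mM HEPES, 10% FCS and gentamicin at 37 °C under 5% CO2, and plated at 4,000-20,000 cells/well. After 24” for “After 24”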

LNCaP [20] = assay: Antiproliferative activity against human LNCAP cells assessed as T/C value at 1 x 10^2 uM incubated for 96 hrs by propidium iodide based 2D monolayer assay
Procedure, shortened: as §1, with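 “Cells were kept in RPMI 1640 with 25 mM HEPES, 10% FCS and gentamicin at 37 °C under 5% CO2, and plated at 4,000-20,000 cells/well. After 24” for “After 24”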

CWR22R [21] = assay: Antiproliferative activity against human 22Rv1 cells assessed as T/C value at 3.2 x 10^-2 uM incubated for 96 hrs by propidium iodide based 2D monolayer assay
Procedure, shortened: as §1, with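 “Cells were kept in RPMI 1640 with 25 mM HEPES, 10% FCS and gentamicin at 37 °C under 5% CO2, and plated at 4,000-20,000 cells/well. After 24” for “After 24”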

CWR22R [22] = assay: Antiproliferative activity against human 22Rv1 cells assessed as T/C value at 1 x 10^-1 uM incubated for 96 hrs by propidium iodide based 2D monolayer assay
Procedure, shortened: as §1, with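 “Cells were kept in RPMI 1640 with 25 mM HEPES, 10% FCS and gentamicin at 37 °C under 5% CO2, and plated at 4,000-20,000 cells/well. After 24” for “After 24”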

CWR22R [23] = assay: Antiproliferative activity against human 22Rv1 cells assessed as T/C value at 3.2 x 10^-1 uM incubated for 96 hrs by propidium iodide based 2D monolayer assay
Procedure, shortened: as §1, with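 “Cells were kept in RPMI 1640 with 25 mM HEPES, 10% FCS and gentamicin at 37 °C under 5% CO2, and plated at 4,000-20,000 cells/well. After 24” for “After 24”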

CWR22R [24] = assay: Antiproliferative activity against human 22Rv1 cells assessed as T/C value at 1 uM incubated for 96 hrs by propidium iodide based 2D monolayer assay
Procedure, shortened: as §1, with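 “Cells were kept in RPMI 1640 with 25 mM HEPES, 10% FCS and gentamicin at 37 °C under 5% CO2, and plated at 4,000-20,000 cells/well. After 24” for “After 24”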

CWR22R [25] = assay: Antiproliferative activity against human 22Rv1 cells assessed as T/C value at 1 x 10^2 uM incubated for 96 hrs by propidium iodide based 2D monolayer assay
Procedure, shortened: as §1, with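 “Cells were kept in RPMI 1640 with 25 mM HEPES, 10% FCS and gentamicin at 37 °C under 5% CO2, and plated at 4,000-20,000 cells/well. After 24” for “After 24”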

DU-145 [26] = assay: Antiproliferative activity against human DU145 cells assessed as T/C value at 3.2 x 10^-3 uM incubated for 96 hrs by propidium iodide based 2D monolayer assay; procedure, shortened: as §1
DU-145 [27] = assay: Antiproliferative activity against human DU145 cells assessed as T/C value at 3.2 x 10^-2 uM incubated for 96 hrs by propidium iodide based 2D monolayer assay; procedure, shortened: as §1
DU-145 [28] = assay: Antiproliferative activity against human DU145 cells assessed as T/C value at 1 uM incubated for 96 hrs by propidium iodide based 2D monolayer assay; procedure, shortened: as §1
DU-145 [29] = assay: Antiproliferative activity against human DU145 cells assessed as T/C value at 3.2 uM incubated for 96 hrs by propidium iodide based 2D monolayer assay
Procedure, shortened: as §1, with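 “Cells were kept in RPMI 1640 with 25 mM HEPES, 10% FCS and gentamicin at 37 °C under 5% CO2, and plated at 4,000-20,000 cells/well. After 24” for “After 24”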

DU-145 [30] = assay: Antiproliferative activity against human DU145 cells assessed as T/C value at 1 x 10^1 uM incubated for 96 hrs by propidium iodide based 2D monolayer assay; procedure, shortened: as §1
DU-145 [31] = assay: Antiproliferative activity against human DU145 cells assessed as T/C value at 3.2 x 10^1 uM incubated for 96 hrs by propidium iodide based 2D monolayer assay
Procedure, shortened: as §1, with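 “Cells were kept in RPMI 1640 with 25 mM HEPES, 10% FCS and gentamicin at 37 °C under 5% CO2, and plated at 4,000-20,000 cells/well. After 24” for “After 24”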

DU-145 [32] = assay: Antiproliferative activity against human DU145 cells assessed as T/C value at 1 x 10^2 uM incubated for 96 hrs by propidium iodide based 2D monolayer assay
Procedure, shortened: as §1, with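 “Cells were kept in RPMI 1640 with 25 mM HEPES, 10% FCS and gentamicin at 37 °C under 5% CO2, and plated at 4,000-20,000 cells/well. After 24” for “After 24”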

CC(O)(COc1cccc(S(F)(F)(F)(F)F)c1)C(=O)Nc1cc(C(F)(F)F)cc(C(F)(F)F)c1 (racemic)
pIC50 (DU-145 [1]): 5.24 | IC70 (DU-145 [1]): 6.66 µM | pIC50 (CWR22R [2]): 5.64 | IC70 (CWR22R [2]): 3.17 µM | pIC50 (LNCaP [3]): 5.52 | IC70 (LNCaP [3]): 3.1 µM | pIC50 (VCaP [4]): 5.57 | IC70 (VCaP [4]): 5.41 µM | T/C (VCaP [5]): 111% | T/C (VCaP [6]): 99% | T/C (VCaP [7]): 92% | T/C (VCaP [8]): 88% | T/C (VCaP [9]): 34% | T/C (VCaP [10]): 32% | T/C (VCaP [11]): 5% | T/C (VCaP [12]): 6% | T/C (LNCaP [13]): 88% | T/C (LNCaP [14]): 89% | T/C (LNCaP [15]): 83% | T/C (LNCaP [16]): 98% | T/C (LNCaP [17]): 93% | T/C (LNCaP [18]): 18% | T/C (LNCaP [19]): 1% | T/C (LNCaP [20]): 2% | T/C (CWR22R [21]): 109% | T/C (CWR22R [22]): 99% | T/C (CWR22R [23]): 101% | T/C (CWR22R [24]): 94% | T/C (CWR22R [25]): 2% | T/C (DU-145 [26]): 104% | T/C (DU-145 [27]): 105% | T/C (DU-145 [28]): 120% | T/C (DU-145 [29]): 105% | T/C (DU-145 [30]): 6% | T/C (DU-145 [31]): 3% | T/C (DU-145 [32]): 0%
